From ChEMBL document CHEMBL5042469, “Unique Molecular Interaction with the Histone Deacetylase 6 Catalytic Tunnel: Crystallographic and Biological Characterization of a Model Chemotype” (J Med Chem, 2021) come the findings set out here.

In data set [1] the test system is MV4-11. In words: Induction of apoptosis in human MV4-11 cells assessed as late apoptotic cells at 0.25 uM incubated for 15 mins by Annexin-V/FITC staining based FACS analysis (reference value: 4.36%). Format: functional. The method in brief: (§1)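 MV4-11 cells were dosed, then washed twice in cold PBS and resuspended in binding buffer at 1×10^6 cells/mL. Cells were stained with FITC-annexin V and propidium iodide for 15 min in the dark, diluted with binding buffer and analysed by flow cytometry within 1 h. Quadrants: LL viable, LR early apoptotic, UR late apoptotic. Duplicate experiments averaged; DMSO control.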

For data set [2], the system named is MV4-11. In words: Induction of apoptosis in human MV4-11 cells assessed as early apoptotic cells at 2 uM incubated for 15 mins by Annexin-V/FITC staining based FACS analysis (reference value: 7.28%). Format: functional. Particulars: 0.25 h. The method in brief:
as §1

Data set [3] concerns MV4-11. In words: Induction of apoptosis in human MV4-11 cells assessed as late apoptotic cells at 1 uM incubated for 15 mins by Annexin-V/FITC staining based FACS analysis (reference value: 4.36%). It is filed as functional. Particulars: 0.25 h. The method in brief: as §1
In data set [4] the test system is MV4-11. In words: Induction of apoptosis in human MV4-11 cells assessed as viable cells at 0.25 uM incubated for 15 mins by Annexin-V/FITC staining based FACS analysis (reference value: 84.58%). Particulars: MV4-11, 0.25 h, read-out: Activity. It is filed as functional. The method, boiled down:
as §1

The test system of data set [5] is MV4-11. In words: Induction of apoptosis in human MV4-11 cells assessed as viable cells at 0.50 uM incubated for 15 mins by Annexin-V/FITC staining based FACS analysis (reference value: 84.58%). Format: functional. Particulars: MV4-11, 0.25 h, read-out: Activity. The method in brief: as §1
The subject of data set [6] is MV4-11. In words: Induction of apoptosis in human MV4-11 cells assessed as late apoptotic cells at 2 uM incubated for 15 mins by Annexin-V/FITC staining based FACS analysis (reference value: 4.36%). Format: functional. Particulars: 0.25 h. The method, boiled down: as §1
Data set [7] in a line: Half life in Balb/c mouse at 50 mg/kg, ip by LC-MS/MS analysis. Format: ADME, organism-based. Particulars: in vivo. The method in brief:
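Male BALB/c mice received a single intraperitoneal dose from a 50 mg/mL solution in 5% DMSO, 30% PEG400, 1% Tween80 and 64% saline. Blood was collected at several time points and the compound quantified by triple-quadrupole LC-MS/MS.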

Data set [8] is described as follows: Half life in mouse plasma incubated for 1 hr. Format: ADME, cell-free. The method in brief: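 Compound was incubated in mouse plasma or in pooled human whole blood. […] Triplicate studies, averaged.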
In data set [9] the target is Histone deacetylase 2 (Homo sapiens, UniProt Q92769). In words: Inhibition of full length human HDAC2 using FAM-labeled acetylated peptide as substrate by electrophoretic mobility shift assay. The method, boiled down: (§2)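 Full-length human HDAC isoform enzymatic assay by electrophoretic mobility shift, using a FAM-labelled acetylated peptide substrate. […] Values are the mean of duplicate experiments with 95% confidence intervals.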
Sequence of Histone deacetylase 2 (Q92769 whole entry, canonical isoform): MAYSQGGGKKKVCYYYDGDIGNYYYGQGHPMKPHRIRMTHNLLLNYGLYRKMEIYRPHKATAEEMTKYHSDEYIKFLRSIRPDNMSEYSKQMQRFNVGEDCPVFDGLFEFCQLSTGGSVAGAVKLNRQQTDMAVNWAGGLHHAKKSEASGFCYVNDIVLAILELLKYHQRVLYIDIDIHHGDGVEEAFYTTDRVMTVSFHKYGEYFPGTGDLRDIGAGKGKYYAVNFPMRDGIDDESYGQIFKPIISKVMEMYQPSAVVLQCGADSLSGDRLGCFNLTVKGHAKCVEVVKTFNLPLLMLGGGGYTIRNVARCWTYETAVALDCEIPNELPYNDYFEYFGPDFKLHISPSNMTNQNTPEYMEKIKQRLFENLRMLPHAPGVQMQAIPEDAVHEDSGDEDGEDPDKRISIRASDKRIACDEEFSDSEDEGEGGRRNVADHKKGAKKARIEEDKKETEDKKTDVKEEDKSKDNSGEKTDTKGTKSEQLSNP

The test system of data set [10] is MV4-11. In words: Induction of apoptosis in human MV4-11 cells assessed as viable cells at 4 uM incubated for 15 mins by Annexin-V/FITC staining based FACS analysis (reference value: 35.53%). It is filed as functional. Particulars: MV4-11, 0.25 h, read-out: Activity. The method, boiled down:
as §1

Data set [11] concerns MV4-11. In words: Induction of apoptosis in human MV4-11 cells assessed as late apoptotic cells at 0.25 uM incubated for 15 mins by Annexin-V/FITC staining based FACS analysis (reference value: 4.17%). Format: functional. The method, boiled down:
as §1

For data set [12], the system named is Ramos. In words: Anti-proliferative activity against human Ramos cells assessed as cell viability measured after 72 hrs by Cell-Titer assay. It is filed as functional, cell-based. The method, boiled down:
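Cells were plated in 96-well plates and received compound or vehicle (0.5% DMSO) 24 h later. CellTiter-Blue was added at 72 h and fluorescence read at 560/590 nm. IC50 derived by non-linear regression.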

The subject of data set [13] is MV4-11. In words: Induction of apoptosis in human MV4-11 cells assessed as early apoptotic cells at 1 uM incubated for 15 mins by Annexin-V/FITC staining based FACS analysis (reference value: 0.70%). Format: functional. Particulars: 0.25 h. The method in brief: as §1
Data set [14] concerns the target Histone deacetylase 7 (Homo sapiens, UniProt Q8WUI4). In words: Inhibition of full length human HDAC7 using FAM-labeled acetylated peptide as substrate by electrophoretic mobility shift assay. The method in brief: as §2
For data set [15], the target named is Histone deacetylase 5 (Homo sapiens, UniProt Q9UQL6). In words: Inhibition of full length human HDAC5 using FAM-labeled acetylated peptide as substrate by electrophoretic mobility shift assay. The method, boiled down:
as §2

Data set [16] has as its target Polyamine deacetylase HDAC10 (Homo sapiens, UniProt Q969S8). In words: Inhibition of full length human HDAC10 using FAM-labeled acetylated peptide as substrate by electrophoretic mobility shift assay. The method in brief:
as §2

The nature of data set [17]: Stability in mouse plasma measured assessed as compound remaining after 60 mins. Format: ADME, cell-free. Particulars: read-out: Stability.
Data set [18] in a line: Stability in human whole blood assessed as compound remaining measured after 15 mins. Format: ADME, tissue-based. Particulars: read-out: Stability.
In data set [19] the test system is MV4-11. In words: Induction of apoptosis in human MV4-11 cells assessed as late apoptotic cells at 2 uM incubated for 15 mins by Annexin-V/FITC staining based FACS analysis (reference value: 4.17%). It is filed as functional. Particulars: 0.25 h. The method, boiled down: as §1
A short description of data set [20]: Stability in mouse plasma assessed as compound remaining measured after 30 mins. Format: ADME, cell-free. Particulars: read-out: Stability.
Data set [21] is described as follows: Kinetic solubility in pH 7.4 PBS buffer assessed as saturation concentration by HPLC analysis. It is filed as physicochemical.
Data set [22] is described as follows: Stability in human whole blood assessed as compound remaining measured after 30 mins. It is filed as ADME, tissue-based. Particulars: read-out: Stability.

The structures appear in SMILES notation.

Sequence of Polyamine deacetylase HDAC10 (Q969S8 whole entry): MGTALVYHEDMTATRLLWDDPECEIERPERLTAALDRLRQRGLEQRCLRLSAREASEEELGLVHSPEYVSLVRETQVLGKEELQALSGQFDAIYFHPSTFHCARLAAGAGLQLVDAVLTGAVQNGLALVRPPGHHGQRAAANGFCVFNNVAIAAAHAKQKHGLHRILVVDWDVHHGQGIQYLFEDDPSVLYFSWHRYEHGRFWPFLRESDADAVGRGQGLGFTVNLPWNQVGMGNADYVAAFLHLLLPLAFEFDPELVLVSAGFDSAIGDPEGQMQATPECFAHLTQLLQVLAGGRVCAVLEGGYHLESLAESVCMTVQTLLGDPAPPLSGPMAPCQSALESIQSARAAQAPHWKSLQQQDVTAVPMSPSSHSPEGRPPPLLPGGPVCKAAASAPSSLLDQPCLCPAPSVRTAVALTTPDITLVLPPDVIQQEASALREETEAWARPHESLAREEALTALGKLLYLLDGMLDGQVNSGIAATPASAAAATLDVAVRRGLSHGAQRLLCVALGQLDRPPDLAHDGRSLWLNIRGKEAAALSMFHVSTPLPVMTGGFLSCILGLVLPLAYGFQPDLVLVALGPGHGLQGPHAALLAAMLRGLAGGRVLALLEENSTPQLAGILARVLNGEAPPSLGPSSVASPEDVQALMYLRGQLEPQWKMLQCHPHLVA
Sequence of Histone deacetylase 5 (Q9UQL6 whole entry): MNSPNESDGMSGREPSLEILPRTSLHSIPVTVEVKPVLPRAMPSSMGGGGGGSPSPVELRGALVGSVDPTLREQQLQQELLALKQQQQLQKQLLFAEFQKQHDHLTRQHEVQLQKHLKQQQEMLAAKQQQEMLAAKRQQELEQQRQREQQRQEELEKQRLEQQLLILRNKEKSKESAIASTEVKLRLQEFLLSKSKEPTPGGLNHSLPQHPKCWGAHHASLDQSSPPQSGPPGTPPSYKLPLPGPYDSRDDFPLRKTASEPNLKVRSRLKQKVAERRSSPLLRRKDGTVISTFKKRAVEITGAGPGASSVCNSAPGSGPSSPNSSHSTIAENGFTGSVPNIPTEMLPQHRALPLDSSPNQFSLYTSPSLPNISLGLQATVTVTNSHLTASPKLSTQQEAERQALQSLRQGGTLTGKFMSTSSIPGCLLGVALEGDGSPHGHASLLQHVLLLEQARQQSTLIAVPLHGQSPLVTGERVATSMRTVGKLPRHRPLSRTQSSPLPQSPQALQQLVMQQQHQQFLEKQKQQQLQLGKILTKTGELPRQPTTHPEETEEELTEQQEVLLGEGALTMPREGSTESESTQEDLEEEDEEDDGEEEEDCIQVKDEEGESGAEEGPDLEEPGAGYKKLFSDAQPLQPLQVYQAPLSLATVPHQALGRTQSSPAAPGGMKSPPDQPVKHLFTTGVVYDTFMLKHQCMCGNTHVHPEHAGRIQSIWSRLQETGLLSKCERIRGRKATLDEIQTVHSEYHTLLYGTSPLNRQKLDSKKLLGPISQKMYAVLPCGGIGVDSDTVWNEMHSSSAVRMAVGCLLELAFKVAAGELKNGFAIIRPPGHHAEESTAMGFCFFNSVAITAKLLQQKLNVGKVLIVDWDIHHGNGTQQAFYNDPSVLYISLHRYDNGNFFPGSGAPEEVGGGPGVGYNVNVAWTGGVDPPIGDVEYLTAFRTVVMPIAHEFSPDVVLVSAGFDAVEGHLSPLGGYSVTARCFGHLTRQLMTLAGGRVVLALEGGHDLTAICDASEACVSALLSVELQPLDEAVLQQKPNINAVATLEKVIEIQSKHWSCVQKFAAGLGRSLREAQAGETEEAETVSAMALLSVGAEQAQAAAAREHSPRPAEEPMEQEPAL
Sequence of Histone deacetylase 7 (Q8WUI4 whole entry): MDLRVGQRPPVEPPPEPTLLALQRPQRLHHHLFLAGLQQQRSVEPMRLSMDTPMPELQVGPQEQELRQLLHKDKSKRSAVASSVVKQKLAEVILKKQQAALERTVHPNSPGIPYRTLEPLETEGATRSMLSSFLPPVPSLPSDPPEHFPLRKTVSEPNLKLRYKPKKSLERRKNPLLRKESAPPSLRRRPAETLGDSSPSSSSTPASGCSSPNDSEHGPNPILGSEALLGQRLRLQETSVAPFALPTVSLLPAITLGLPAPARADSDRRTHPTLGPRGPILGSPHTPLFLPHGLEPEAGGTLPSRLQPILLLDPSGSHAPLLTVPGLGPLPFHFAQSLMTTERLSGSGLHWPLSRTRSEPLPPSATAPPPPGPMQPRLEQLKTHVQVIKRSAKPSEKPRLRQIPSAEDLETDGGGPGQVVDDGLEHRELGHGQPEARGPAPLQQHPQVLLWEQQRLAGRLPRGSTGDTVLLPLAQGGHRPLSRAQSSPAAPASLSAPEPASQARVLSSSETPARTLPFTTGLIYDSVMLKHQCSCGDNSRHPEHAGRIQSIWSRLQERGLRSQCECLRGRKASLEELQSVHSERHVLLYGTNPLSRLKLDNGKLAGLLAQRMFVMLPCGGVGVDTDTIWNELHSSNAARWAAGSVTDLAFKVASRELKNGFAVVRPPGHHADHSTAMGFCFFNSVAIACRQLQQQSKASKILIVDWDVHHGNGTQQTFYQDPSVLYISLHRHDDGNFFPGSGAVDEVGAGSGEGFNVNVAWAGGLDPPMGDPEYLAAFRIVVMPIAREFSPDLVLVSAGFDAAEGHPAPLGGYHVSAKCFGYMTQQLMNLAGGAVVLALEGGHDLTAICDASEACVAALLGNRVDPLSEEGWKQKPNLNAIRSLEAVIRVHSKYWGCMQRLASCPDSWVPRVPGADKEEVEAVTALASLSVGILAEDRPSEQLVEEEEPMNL

As for `O=C(CCCCCCNC(=O)c1cnc(N(c2ccccc2)c2ccccc2Cl)nc1)NO` [CITARINOSTAT], the Activity in [1] came to 4.65%; in data set [2], 27.95%; in [3], 9.54%; in [6] it was 13.33%. Besides, the viability at 0.25 µM in data set [4] was determined as 84.3%. Moreover, the viability at 0.5 µM in [5] was found to be 81.4%.
Take `O=C(NO)c1ccc(CN(Cc2cccnc2)S(=O)(=O)c2cc(F)c(F)c(F)c2F)cc1`: the t1/2 was determined as 1.7 h in data set [7] and 1.83 h in data set [8]. The IC50 was determined as 4.97 µM in data set [9]; 0.3 µM in data set [12]; 7.29 µM in [14]; 8.65 µM in data set [15]; 0.572 µM in data set [16]. Also, in [10], the viability at 4 µM came to 7.96%. Besides, the Activity in [11] is 3.29%; in data set [13] it was 1.84%; in [19], 15.44%. Also, the remaining at 1 h in data set [17] worked out at 68%. Besides, the remaining at 0.25 h in data set [18] was 88%. The remaining at 0.5 h in [20] is 79.8%; in data set [22], 80.8%. For the same compound, the Kinetic_solubility in [21] is 161.5 µM.
